For orientation: IC50 means the concentration that inhibits the measured activity by half.

In experiment [1] the test system is MDA-MB-435. Kind of experiment: Cell cycle arrest in human MDA-MB-435 cells assessed as accumulation at G2/M phase at 0.25 uM after 24 hrs by propidium iodide staining-based flow cytometry (reference value: 14.05%). It counts as functional. For orientation: Flow cytometry measures light scatter and fluorescence of single cells or particles in a stream.
The subject of experiment [2] is MDA-MB-435. Put plainly: Induction of apoptosis in human MDA-MB-435 cells assessed as early apoptotic cells at 0.5 uM after 24 hrs by annexin-V FITC/propidium iodide staining-based flow cytometry (reference value: 0.61 +/- 0.24%). It counts as functional. The method, boiled down: (§1)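 MDA-MB-435 cells treated 24 h, stained with annexin V-FITC/PI per kit instructions, analysed by flow cytometry. Quadrant statistics: lower right taken as apoptotic, upper right as necrotic or post-apoptotic necrotic. Representative of three similar experiments.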

In the next experiment the test system is LNCaP. Kind of experiment: Cytotoxicity against human LNCAP cells assessed as growth inhibition after 72 hrs by MTT assay. Format: functional, cell-based. The method, boiled down:
(§2)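 MTT assay: cells treated in triplicate with a range of concentrations for 72 h at 37 °C, 5% CO2. Medium replaced, MTT (5 mg/mL) added for 4 h, then SDS/isobutanol/HCl solubiliser overnight. Absorbance read at 590 nm. Inhibition calculated against control and blank wells; IC50 is concentration giving 50% growth inhibition; three independent experiments.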
(In general: Tetrazolium assays rely on reduction of a dye to a coloured formazan, in cell work by metabolically active cells.)

In experiment [3] the test system is MDA-MB-435. Kind of experiment: Cell cycle arrest in human MDA-MB-435 cells assessed as accumulation at sub-G1 phase at 0.25 to 1 uM by propidium iodide staining-based flow cytometry. Format: functional. To be noted: TDE = time-dependent effect, in the assay text read “G2/M phase” for “sub-G1 phase”. A digest of the protocol:
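PI-stained DNA content of treated MDA-MB-435 cells read by flow cytometry. Sub-G1 population taken as apoptotic cellular fragments; three independent experiments.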

Experiment [4] relates to MDA-MB-435. Put plainly: Induction of apoptosis in human MDA-MB-435 cells assessed as upregulation of Bax protein expression at 0.25 to 1 uM after 12 hrs by Western blotting analysis. It counts as functional, cell-based. A digest of the protocol:
(§3)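 Treated MDA-MB-435 cells lysed in ice-cold Tris-HCl pH 7.4 buffer with Triton, phosphatase and protease inhibitors. Lysates clarified, boiled in SDS loading buffer, run on 8-12% SDS-PAGE and blotted. Membranes blocked in 5% skim milk, probed with primary antibodies, then peroxidase secondaries with ECL detection. β-actin as loading control.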
A general note: In western blotting, separated proteins are transferred to a membrane and probed.

Experiment [5] relates to MDA-MB-435. Put plainly: Induction of apoptosis in human MDA-MB-435 cells assessed as late apoptotic cells at 1 uM after 24 hrs by annexin-V FITC/propidium iodide staining-based flow cytometry (reference value: 0.34 +/- 0.08%). It counts as functional. A digest of the protocol:
as §1

Experiment [6] relates to MDA-MB-435. Kind of experiment: Induction of apoptosis in human MDA-MB-435 cells assessed as increase in cleaved-caspase 3 expression after 12 to 24 hrs by Western blotting analysis. Format: functional, cell-based. A digest of the protocol:
as §3

The test system of experiment [7] is MDA-MB-435. Put plainly: Cell cycle arrest in human MDA-MB-435 cells assessed as accumulation at G2/M phase at 0.5 uM after 24 hrs by propidium iodide staining-based flow cytometry (reference value: 14.05%). It counts as functional.
Experiment [8] relates to MDA-MB-435. Kind of experiment: Cytotoxicity against human MDA-MB-435 cells assessed as growth inhibition after 72 hrs by MTT assay. Format: functional, cell-based. To be noted: MDA-MB-435, 72 h. A digest of the protocol: as §2
The test system of experiment [9] is MDA-MB-435. Put plainly: Induction of apoptosis in human MDA-MB-435 cells assessed as early apoptotic cells at 1 uM after 24 hrs by annexin-V FITC/propidium iodide staining-based flow cytometry (reference value: 0.61 +/- 0.24%). Format: functional. A digest of the protocol: as §1
For experiment [10], the system named is MDA-MB-435. Put plainly: Induction of apoptosis in human MDA-MB-435 cells assessed as viable cells at 1 uM after 24 hrs by annexin-V FITC/propidium iodide staining-based flow cytometry (reference value: 98.62 +/- 0.25%). It counts as functional. The conditions noted are these: MDA-MB-435, 24 h, read-out: Activity. The method, boiled down: as §1
For experiment [11], the target named is DNA topoisomerase 2-alpha (Homo sapiens) (UniProt P11388). Kind of experiment: Inhibition of recombinant human DNA topoisomerase 2-alpha assessed as supression of kDNA decatenation at 100 uM after 30 mins by agarose gel electrophoresis. The method, boiled down: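 ATP-dependent decatenation assay: 0.20 µg kDNA with 2 units Topo IIα at 37 °C for 30 min, 20 µL. Buffer: 50 mM Tris pH 8.0, KCl, 10 mM MgCl₂, 0.5 mM ATP, 0.5 mM DTT, 30 µg/mL BSA. Stopped with 10% SDS. Agarose gel scored for kDNA versus released minicircles.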
Sequence of DNA topoisomerase 2-alpha (Homo sapiens) (P11388 whole entry): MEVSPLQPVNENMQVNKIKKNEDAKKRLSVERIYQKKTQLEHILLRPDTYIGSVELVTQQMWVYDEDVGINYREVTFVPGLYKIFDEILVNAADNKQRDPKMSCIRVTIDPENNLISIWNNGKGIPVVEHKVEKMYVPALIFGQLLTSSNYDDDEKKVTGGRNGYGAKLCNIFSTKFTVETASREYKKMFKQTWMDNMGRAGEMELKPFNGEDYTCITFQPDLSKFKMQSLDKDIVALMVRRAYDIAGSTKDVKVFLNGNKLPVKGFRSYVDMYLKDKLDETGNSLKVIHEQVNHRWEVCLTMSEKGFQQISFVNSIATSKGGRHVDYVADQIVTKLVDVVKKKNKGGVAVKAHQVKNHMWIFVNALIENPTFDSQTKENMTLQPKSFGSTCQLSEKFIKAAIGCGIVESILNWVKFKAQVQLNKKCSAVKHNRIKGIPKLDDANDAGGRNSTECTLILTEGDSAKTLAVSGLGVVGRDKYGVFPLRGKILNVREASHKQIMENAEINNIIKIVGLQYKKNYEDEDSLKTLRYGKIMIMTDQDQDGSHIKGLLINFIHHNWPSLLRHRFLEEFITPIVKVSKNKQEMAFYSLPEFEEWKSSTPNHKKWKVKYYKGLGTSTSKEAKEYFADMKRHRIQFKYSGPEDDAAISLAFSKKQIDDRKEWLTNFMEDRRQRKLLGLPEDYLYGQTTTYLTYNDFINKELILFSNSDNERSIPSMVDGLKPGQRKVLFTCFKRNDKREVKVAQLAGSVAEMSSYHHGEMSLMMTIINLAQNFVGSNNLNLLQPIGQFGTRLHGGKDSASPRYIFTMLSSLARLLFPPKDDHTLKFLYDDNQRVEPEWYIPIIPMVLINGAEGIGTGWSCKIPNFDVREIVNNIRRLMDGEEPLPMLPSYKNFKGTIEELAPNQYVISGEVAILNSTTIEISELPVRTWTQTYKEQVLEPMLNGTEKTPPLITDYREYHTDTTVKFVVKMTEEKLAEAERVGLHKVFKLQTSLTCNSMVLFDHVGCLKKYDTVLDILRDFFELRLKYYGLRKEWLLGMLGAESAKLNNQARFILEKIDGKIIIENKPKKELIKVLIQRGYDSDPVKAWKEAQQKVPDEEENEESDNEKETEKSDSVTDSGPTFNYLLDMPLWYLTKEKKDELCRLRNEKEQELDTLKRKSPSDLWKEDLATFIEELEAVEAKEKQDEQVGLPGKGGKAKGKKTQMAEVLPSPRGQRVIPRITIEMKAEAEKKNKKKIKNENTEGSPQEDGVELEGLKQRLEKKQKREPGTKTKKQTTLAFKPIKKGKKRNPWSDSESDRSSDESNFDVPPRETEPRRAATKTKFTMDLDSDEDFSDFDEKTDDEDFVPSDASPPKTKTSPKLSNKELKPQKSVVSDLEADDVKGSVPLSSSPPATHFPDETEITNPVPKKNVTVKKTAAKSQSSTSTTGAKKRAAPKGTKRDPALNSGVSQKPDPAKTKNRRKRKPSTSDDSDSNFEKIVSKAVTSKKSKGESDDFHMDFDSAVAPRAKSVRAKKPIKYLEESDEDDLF

Experiment [12] relates to MDA-MB-435. Put plainly: Cell cycle arrest in human MDA-MB-435 cells assessed as accumulation at G1 phase at 0.25 uM after 24 hrs by propidium iodide staining-based flow cytometry (reference value: 28.06%). Format: functional.
The test system of experiment [13] is MDA-MB-435. Put plainly: Induction of apoptosis in human MDA-MB-435 cells assessed as dead cells at 1 uM after 24 hrs by annexin-V FITC/propidium iodide staining-based flow cytometry (reference value: 0.61 +/- 0.24%). It counts as functional.
The species entered for experiment [14] is Bos taurus. Kind of experiment: Inhibition of calf thymus DNA topoisomerase 1-mediated relaxation of supercoiled pBR322 DNA at 100 uM after 30 mins by Agarose gel electrophoresis. The method, boiled down:
(§4)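 Relaxation assay with 0.5 µg supercoiled pBR322 and 1 unit calf thymus Topo I, 20 µL. Buffer: 10 mM Tris–HCl pH 7.9, 150 mM NaCl, 0.1% BSA, 1 mM spermidine, 5% glycerol. Incubated 37 °C for 30 min; stopped with sarcosyl stop solution. 1% agarose gel, 5 V/cm, 2 h, TAE; ethidium bromide stain (0.5 µg/mL), UV. DMSO stocks. At least duplicate.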

A further experiment concerns Calf thymus DNA. Put plainly: Induction of DNA intercalation activity of calf thymus DNA topoisomerase 1 assessed as unwinding of pBR322 DNA up to 100 uM after 30 mins by Agarose gel electrophoresis. Format: nucleic-acid assay. To be noted: Bos taurus. The method, boiled down: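 Relaxed pBR322 made by treating supercoiled plasmid with excess Topo I (10 units), then proteinase K digestion at 37 °C, phenol-chloroform extraction and ethanol precipitation. Incubated with compound 30 min at 37 °C, run on 1% agarose gel at 5 V/cm for 2 h in TAE, stained with 0.5 µg/mL ethidium bromide, viewed under UV.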

In experiment [15] the test system is MDA-MB-435. Put plainly: Induction of apoptosis in human MDA-MB-435 cells assessed as late apoptotic cells at 0.5 uM after 24 hrs by annexin-V FITC/propidium iodide staining-based flow cytometry (reference value: 0.34 +/- 0.08%). It counts as functional. A digest of the protocol:
as §1

The subject of a further experiment is A549. Put plainly: Cytotoxicity against human A549 cells assessed as growth inhibition after 72 hrs by MTT assay. Format: functional, cell-based. The method, boiled down:
as §2

The subject of experiment [16] is MDA-MB-435. Put plainly: Induction of DNA damage in human MDA-MB-435 cells assessed as phosphorylation of H2AX at Ser139 at 0.5 uM after 12 hrs by Western blotting analysis. It counts as functional, cell-based. The method, boiled down:
as §3

Experiment [17] relates to MDA-MB-435. Kind of experiment: Induction of DNA damage in human MDA-MB-435 cells assessed as phosphorylation of ATM at Ser1981 at 0.5 uM after 12 hrs by Western blotting analysis. It counts as functional, cell-based. A digest of the protocol:
as §3

The species named for experiment [18] is Bos taurus. Put plainly: Inhibition of calf thymus DNA topoisomerase 1-mediated relaxation of supercoiled pBR322 DNA at 10 to 100 uM after 30 mins by Agarose gel electrophoresis. A digest of the protocol: as §4
In experiment [19] the test system is MDA-MB-435. Kind of experiment: Cell cycle arrest in human MDA-MB-435 cells assessed as accumulation at G1 phase at 1 uM after 24 hrs by propidium iodide staining-based flow cytometry (reference value: 28.06%). It counts as functional.
For experiment [20], the system named is MDA-MB-435. Put plainly: Induction of apoptosis in human MDA-MB-435 cells assessed as viable cells at 0.5 uM after 24 hrs by annexin-V FITC/propidium iodide staining-based flow cytometry (reference value: 98.62 +/- 0.25%). Format: functional. The conditions noted are these: MDA-MB-435, 24 h, read-out: Activity. The method, boiled down: as §1

Activity calls are given as the source filed them. The calls are words filed in the database; no cut-off is given here.

Take `Oc1ccc(-c2ccc(-c3ccc(O)c(O)c3)cc2)cc1`: the Activity with MDA-MB-435 [1] was 16.24%; in the experiment on MDA-MB-435 [2] it was 8.01%; in the experiment on MDA-MB-435 [3] it was “tde”; in the experiment with MDA-MB-435 [5], 8.64%; with MDA-MB-435 [6], “Dose-dependent effect”; in the experiment on MDA-MB-435 [7], 38.41%. The Activity with MDA-MB-435 [9] stood at 13.33%; with MDA-MB-435 [12], 34.91%; in the experiment on MDA-MB-435 [13], 1.03%; with MDA-MB-435 [15] it was 7.79%; in the experiment on MDA-MB-435 [19] it was 22.42%. Further, the “growth inhibition (GI)” value in the experiment with LNCaP and in the experiment on A549 was “Active” throughout. In addition, in the experiment with MDA-MB-435 [4], the result was Active. Besides, in the experiment with MDA-MB-435 [8], the half-inhibitory concentration (IC50) was less than 1 µM. The viability at 1 µM with MDA-MB-435 [10] was 76.3%. Moreover, the inhibition result (in [11]; in the experiment listed under Bos taurus [14]; in the experiment listed under Bos taurus [18]) was “Active” in each case. Further, the result in the experiment on Calf thymus DNA, in the experiment on MDA-MB-435 [16] and in the experiment with MDA-MB-435 [17] was inactive. The viability at 0.5 µM with MDA-MB-435 [20] is 81.6%.

Values taken from ChEMBL document CHEMBL2424614, “A novel p-terphenyl derivative inducing cell-cycle arrest and apoptosis in MDA-MB-435 cells through topoisomerase inhibition” (Eur J Med Chem, 2013).
